We go through 24 molecules from ChEMBL document CHEMBL2406983, “Synthesis and the 5-HT6 receptor antagonistic effect of 3-arylsulfonylamino-5,6-dihydro-6-substituted pyrazolo[3,4]pyridinones for neuropathic pain treatment” (Bioorg Med Chem Lett, 2013).

Calls of active or inactive are those of the source. The rule behind the calls is not given here.

The target in data set [1] is T1, 5-hydroxytryptamine receptor 6 (Homo sapiens, UniProt P50406). Nature of the data set: Antagonist activity at human 5-HT6 receptor expressed in human HeLa cells assessed as inhibition of 5-HT-induced cAMP accumulation at 10 uM pretreated for 10 mins before 5-HT addition measured after 30 mins. It is filed as functional, cell-based. In outline: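 HeLa cells stably expressing human 5-HT6 receptor, grown at 37 °C in 5% CO2/95% air, suspended in PBS with 2 mM IBMX. Compound pretreatment 10 min, then 100 nM 5-HT stimulation for 30 min. cAMP measured by HTRF (d2-labeled cAMP plus cryptate anti-cAMP antibody, 1 h at room temperature), excitation 314 nm, emission 668 and 620 nm. Single-point inhibition read at […].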
In general terms: Cyclic AMP is a second messenger, typically raised through Gs and lowered through Gi signalling.

Data set [2] concerns the target T1, 5-hydroxytryptamine receptor 6. Nature of the data set: Antagonist activity at human 5-HT6 receptor expressed in human HeLa cells assessed as inhibition of 5-HT-induced cAMP accumulation pretreated for 10 mins before 5-HT addition measured after 30 mins. In kind it is functional, cell-based.
For data set [3], the species on record is Rattus norvegicus. Nature of the data set: Ratio of gabapentin antiallodynic activity to compound antiallodynic activity in rat spinal nerve ligation neuropathic pain cold allodynia model. It is filed as functional.
Data set [4] is described as follows: Metabolic stability in human liver microsomes assessed as compound remaining after 30 mins. In kind it is ADME, Microsome. Particulars: read-out: Stability. In outline:
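Compounds incubated with human hepatic microsomes; percent of parent concentration remaining at 30 min.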
For orientation: Liver microsomes are vesicles of endoplasmic reticulum, rich in cytochrome P450 enzymes.

Data set [5] addresses CYP2C19 (Homo sapiens, UniProt P33261). As to the kind of experiment: Inhibition of human CYP2C19 assessed as residual activity using miconazole as […] at 10 uM relative to control. It is filed as ADME. Particulars: probe miconazole, read-out: Activity.
Data set [6] addresses T2, CYP1A2 (Homo sapiens, UniProt P05177).
T2 sequence (P05177 whole entry): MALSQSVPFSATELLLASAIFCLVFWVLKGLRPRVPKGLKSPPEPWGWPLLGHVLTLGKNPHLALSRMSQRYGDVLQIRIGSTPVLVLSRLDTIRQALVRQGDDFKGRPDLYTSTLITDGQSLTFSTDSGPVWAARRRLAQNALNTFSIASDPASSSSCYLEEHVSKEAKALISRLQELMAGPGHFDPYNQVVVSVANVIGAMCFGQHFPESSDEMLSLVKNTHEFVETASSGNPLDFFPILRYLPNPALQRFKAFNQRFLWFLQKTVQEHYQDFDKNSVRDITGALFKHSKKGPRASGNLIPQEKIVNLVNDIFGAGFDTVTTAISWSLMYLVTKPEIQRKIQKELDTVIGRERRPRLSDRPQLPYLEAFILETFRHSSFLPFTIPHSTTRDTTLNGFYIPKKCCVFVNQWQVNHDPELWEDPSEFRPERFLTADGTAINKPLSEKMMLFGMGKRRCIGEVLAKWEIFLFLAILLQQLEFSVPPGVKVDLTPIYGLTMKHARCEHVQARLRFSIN
As to the kind of experiment: Inhibition of human CYP1A2 assessed as residual activity using alpha-naphthoflavon as […] at 10 uM relative to control. It is filed as ADME. Particulars: read-out: Activity.

In data set [7] the target is CYP2C9 (Homo sapiens, UniProt P11712). As to the kind of experiment: Inhibition of human CYP2C9 assessed as residual activity using sulfaphenazol as […] at 10 uM relative to control. Particulars: read-out: Activity. In kind it is ADME.
Data set [8] has as its target CYP3A4 (Homo sapiens, UniProt P08684). As to the kind of experiment: Inhibition of human CYP3A4 assessed as residual activity using ketoconazole as […] at 10 uM relative to control. The settings on record: probe ketoconazole, read-out: Activity. It is filed as ADME.
Data set [9] deals with Rattus norvegicus. As to the kind of experiment: Antiallodynic activity in rat spinal nerve ligation neuropathic pain cold allodynia model at 100 mg/kg, po after 1 to 5 hrs. In kind it is functional, organism-based. On the set-up: dose 100 mg/kg. The method, boiled down:
(§1)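 Cold and mechanical allodynia assessed at hours after a single oral 100 mg/kg dose, n = 4 per group; gabapentin 100 mg/kg po as reference.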

In data set [10] the test system is Rattus norvegicus. As to the kind of experiment: Antiallodynic activity in rat spinal nerve ligation neuropathic pain mechanical allodynia model at 100 mg/kg, po after 5 hrs. On the set-up: dose 100 mg/kg. It is filed as functional, organism-based. In outline:
as §1

The subject of data set [11] is Rattus norvegicus. Nature of the data set: Antiallodynic activity in rat spinal nerve ligation neuropathic pain mechanical allodynia model at 100 mg/kg, po after 1 to 3 hrs. In kind it is functional, organism-based. More on the design: dose 100 mg/kg. In outline:
as §1

For data set [12], the target named is CYP2D6 (Homo sapiens, UniProt P10635). As to the kind of experiment: Inhibition of human CYP2D6 assessed as residual activity using quinidine as […] at 10 uM relative to control. The settings on record: probe quinidine, read-out: Activity. In kind it is ADME.
Sequence of CYP2D6 (P10635 whole entry): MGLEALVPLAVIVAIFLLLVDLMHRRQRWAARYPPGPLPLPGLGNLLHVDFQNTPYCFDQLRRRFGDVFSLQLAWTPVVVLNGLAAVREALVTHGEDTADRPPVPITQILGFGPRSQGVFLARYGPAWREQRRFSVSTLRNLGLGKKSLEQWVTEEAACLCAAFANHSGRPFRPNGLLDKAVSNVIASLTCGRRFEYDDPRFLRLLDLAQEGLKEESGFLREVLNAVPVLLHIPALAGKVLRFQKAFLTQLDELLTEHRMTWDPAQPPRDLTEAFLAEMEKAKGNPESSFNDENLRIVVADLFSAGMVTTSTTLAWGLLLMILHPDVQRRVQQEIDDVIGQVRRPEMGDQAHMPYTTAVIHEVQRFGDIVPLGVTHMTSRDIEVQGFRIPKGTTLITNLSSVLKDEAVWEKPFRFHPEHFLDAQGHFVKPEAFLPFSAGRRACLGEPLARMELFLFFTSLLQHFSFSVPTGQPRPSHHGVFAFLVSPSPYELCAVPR

Sequence of CYP2C9 (P11712 whole entry): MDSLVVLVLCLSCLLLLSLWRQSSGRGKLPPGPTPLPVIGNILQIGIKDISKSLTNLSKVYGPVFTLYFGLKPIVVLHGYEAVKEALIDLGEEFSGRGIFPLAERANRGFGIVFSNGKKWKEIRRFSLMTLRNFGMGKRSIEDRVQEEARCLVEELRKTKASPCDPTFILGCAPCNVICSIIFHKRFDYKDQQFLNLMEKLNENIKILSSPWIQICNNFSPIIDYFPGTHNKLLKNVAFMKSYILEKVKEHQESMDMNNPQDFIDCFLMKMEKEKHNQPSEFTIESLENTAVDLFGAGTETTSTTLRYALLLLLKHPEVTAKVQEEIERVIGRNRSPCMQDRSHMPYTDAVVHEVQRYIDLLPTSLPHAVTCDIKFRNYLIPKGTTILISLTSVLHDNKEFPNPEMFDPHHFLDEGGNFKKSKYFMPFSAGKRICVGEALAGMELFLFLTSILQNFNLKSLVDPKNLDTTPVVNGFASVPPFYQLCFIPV
Sequence of CYP3A4 (P08684 whole entry): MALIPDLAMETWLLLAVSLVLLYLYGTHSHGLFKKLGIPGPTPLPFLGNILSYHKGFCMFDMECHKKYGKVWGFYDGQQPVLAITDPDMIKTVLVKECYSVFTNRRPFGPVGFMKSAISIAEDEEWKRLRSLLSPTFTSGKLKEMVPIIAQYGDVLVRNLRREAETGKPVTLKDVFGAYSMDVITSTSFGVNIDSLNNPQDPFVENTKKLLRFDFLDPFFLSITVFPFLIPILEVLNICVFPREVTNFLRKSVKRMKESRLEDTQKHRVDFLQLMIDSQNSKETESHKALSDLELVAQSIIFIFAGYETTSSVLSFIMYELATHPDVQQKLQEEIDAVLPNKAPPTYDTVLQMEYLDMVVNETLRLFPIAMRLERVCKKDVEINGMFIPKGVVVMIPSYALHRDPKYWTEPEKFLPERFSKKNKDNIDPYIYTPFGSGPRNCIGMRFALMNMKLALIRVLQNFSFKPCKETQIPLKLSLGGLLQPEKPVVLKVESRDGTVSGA
T1 sequence (P50406 whole entry): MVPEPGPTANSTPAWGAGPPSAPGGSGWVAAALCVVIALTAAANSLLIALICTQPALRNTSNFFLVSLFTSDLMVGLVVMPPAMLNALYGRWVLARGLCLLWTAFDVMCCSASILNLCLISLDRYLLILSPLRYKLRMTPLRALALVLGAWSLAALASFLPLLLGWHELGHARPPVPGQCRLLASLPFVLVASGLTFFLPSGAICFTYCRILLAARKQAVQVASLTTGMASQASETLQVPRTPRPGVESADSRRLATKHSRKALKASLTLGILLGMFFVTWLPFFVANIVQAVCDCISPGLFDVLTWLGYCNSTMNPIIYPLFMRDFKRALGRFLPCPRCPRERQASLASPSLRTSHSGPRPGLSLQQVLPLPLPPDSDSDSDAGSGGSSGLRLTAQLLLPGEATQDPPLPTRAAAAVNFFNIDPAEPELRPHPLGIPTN
Sequence of CYP2C19 (P33261 whole entry): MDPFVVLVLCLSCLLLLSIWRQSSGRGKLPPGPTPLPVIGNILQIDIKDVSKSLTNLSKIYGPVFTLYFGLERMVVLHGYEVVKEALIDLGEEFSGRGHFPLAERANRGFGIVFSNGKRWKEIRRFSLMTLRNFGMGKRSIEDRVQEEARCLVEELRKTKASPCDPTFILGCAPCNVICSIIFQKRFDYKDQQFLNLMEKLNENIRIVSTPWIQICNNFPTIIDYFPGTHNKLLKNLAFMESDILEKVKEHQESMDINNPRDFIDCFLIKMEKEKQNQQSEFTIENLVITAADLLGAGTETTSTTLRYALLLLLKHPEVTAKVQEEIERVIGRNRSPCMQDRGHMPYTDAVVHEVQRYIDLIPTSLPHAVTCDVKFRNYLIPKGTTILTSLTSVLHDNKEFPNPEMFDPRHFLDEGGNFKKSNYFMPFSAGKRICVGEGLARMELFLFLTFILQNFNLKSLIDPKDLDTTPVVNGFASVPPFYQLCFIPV

Take `Cc1c(Cl)cccc1S(=O)(=O)Nc1n[nH]c2c1CCN(CC1CCNCC1)C2=O`: the inhibition in data set [1] worked out at 51.7%.

As to `Cc1ccc(N2CCc3c(NS(=O)(=O)c4ccccc4)n[nH]c3C2=O)cc1`, the inhibition in [1] is 23.5%.

For `COc1ccc(S(=O)(=O)Nc2n[nH]c3c2CCN(CC2CCNCC2)C3=O)cc1`, the inhibition in data set [1] was found to be 15.1%.

For the molecule `COc1cccc(S(=O)(=O)Nc2n[nH]c3c2CCN(c2ccc(C)cc2)C3=O)c1`, in [2], the 50% inhibitory concentration (IC50) came out at 6770 nM. Moreover, the inhibition in [1] turned out to be 63.2%.

With `O=C1c2[nH]nc(NS(=O)(=O)c3cccc4ccccc34)c2CCN1CC1CCNCC1`, the Ratio in [3] is reported as 5. Further, the IC50 in data set [2] was 310 nM. The remaining at 0.5 h in data set [4] came out at 90.8%. The activity at 10 µM in data set [5] turned out to be 104%; in data set [6], 79.1%; in [7], 98.4%; in [8] it was 17.8%; in data set [12], 97.2%. Further, the inhibition in [1] worked out at 94.1%. Besides, the Activity entry in data set [9] and in data set [11] was “Active” in each case. For the same molecule, in data set [10], the Activity entry was “inactive”.

In the case of `COc1ccc(N2CCc3c(NS(=O)(=O)c4cccc(OC)c4)n[nH]c3C2=O)cc1`, the IC50 in data set [2] was 7080 nM. For the same molecule, the inhibition in data set [1] came out at 63.3%.

As for `Cc1ccc(N2CCc3c(NS(=O)(=O)c4cccc(Cl)c4)n[nH]c3C2=O)cc1`, the inhibition in [1] is 5.4%.

As to `COc1ccc(OC)c(S(=O)(=O)Nc2n[nH]c3c2CCN(c2ccc(C)cc2)C3=O)c1`, the inhibition in [1] worked out at 3.8%.

`COc1ccc(S(=O)(=O)Nc2n[nH]c3c2CCN(C2CCNCC2)C3=O)cc1`: the inhibition in data set [1] amounted to 26.1%.

Consider `Cc1ccc(N2CCc3c(NS(=O)(=O)c4cccc(Cl)c4C)n[nH]c3C2=O)cc1`, for which, in data set [2], the IC50 was 1660 nM. In addition, the inhibition in data set [1] was determined as 92.2%.

Consider `COc1ccc(N2CCc3c(NS(=O)(=O)c4ccccc4)n[nH]c3C2=O)cc1`, for which the inhibition in data set [1] was 30.6%.

On to `Cc1ccc(N2CCc3c(NS(=O)(=O)c4cccc(C(F)(F)F)c4)n[nH]c3C2=O)cc1`, for which the half-inhibitory concentration (IC50) in [2] is 3280 nM. The inhibition in data set [1] stood at 69%.

Regarding `COc1ccc(N2CCc3c(NS(=O)(=O)c4ccc(F)cc4)n[nH]c3C2=O)cc1`, the inhibition in [1] came to 30.6%.

On to `O=C1c2[nH]nc(NS(=O)(=O)c3cccc4ccccc34)c2CCN1C1CCNCC1`, for which, in [2], the IC50 came out at 770 nM. For the same molecule, in [4], the remaining at 0.5 h is 101%. In addition, the activity at 10 µM was 99.8% in [5]; 67.7% in [6]; 94.5% in [7]; 16.7% in data set [8]; 95.1% in data set [12]. The inhibition in data set [1] was 89.5%.

In the case of `Cc1ccc(F)c(S(=O)(=O)Nc2n[nH]c3c2CCN(CC2CCNCC2)C3=O)c1`, the inhibition in [1] came to 30.6%.

For `O=C1c2[nH]nc(NS(=O)(=O)c3cccc(Cl)c3)c2CCN1CC1CCNCC1`, the inhibition in [1] was determined as 31%.

`COc1ccc(NS(=O)(=O)c2ccc(I)cc2)cc1N1CCN(C)CC1`: in [1], the inhibition came to 97.7%.

With `Cc1ccc(N2CCc3c(NS(=O)(=O)c4cccc(F)c4)n[nH]c3C2=O)cc1`, in [1], the inhibition came out at 18.1%.

Take `CC(C)(C)c1ccc(S(=O)(=O)Nc2n[nH]c3c2CCN(CC2CCNCC2)C3=O)cc1`: in [1], the inhibition was 11.5%.

Regarding `Cc1ccc(N2CCc3c(NS(=O)(=O)c4cc(C)ccc4F)n[nH]c3C2=O)cc1`, in [1], the inhibition worked out at 25.9%.

As for `Cc1ccc(N2CCc3c(NS(=O)(=O)c4ccccc4F)n[nH]c3C2=O)cc1`, in data set [1], the inhibition was found to be 29.6%.

Take `Cc1ccc(N2CCc3c(NS(=O)(=O)c4ccc(F)cc4)n[nH]c3C2=O)cc1`: the IC50 in data set [2] was 5220 nM. In addition, the inhibition in [1] was found to be 67.9%.

Regarding `COc1ccc(N2CCc3c(NS(=O)(=O)c4cccc(F)c4)n[nH]c3C2=O)cc1`, the IC50 in data set [2] was determined as 580 nM. The remaining at 0.5 h in [4] was 96.3%. For the same molecule, the activity at 10 µM stood at 81.8% in [5]; 63.5% in data set [6]; 78.6% in [7]; 19.5% in data set [8]; 87.8% in data set [12]. In addition, the inhibition in [1] came to 95.2%.

In the case of `O=C1c2[nH]nc(NS(=O)(=O)c3ccc4ccccc4c3)c2CCN1CC1CCNCC1`, in [1], the inhibition came out at 40.9%.

The inhibition is the share of the control response that was lost under treatment. A word on the IC50: it is the concentration needed to halve the response being measured.
